Active and inactive are the calls of the source. The calls are words filed in the database; no cut-off is given here.
Legend:
A 172 = experiment: Antimigratory activity against human A172 cells assessed as reduction in cell migration towards wound area at 10 uM measured after 24 hrs by Giemsa staining based microscopic analysis; format: functional
Outline: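 A172 cells plated at 50,000 cells/well, incubated overnight at 37 °C, 5% CO2, then held 24 h in serum-free DMEM. A scratch was made, compounds were added, and cells grew 24 h until DMSO-control wells closed. Cells were Giemsa-stained and imaged at 10X.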

U-87 MG [1] = experiment: Inhibition of colony formation in human U87MG cells […] by crystal violet staining based assay; format: functional, cell-based; details: U-87MG ATCC
Outline: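 Clonogenicity: U87MG cells seeded at 200 cells/well, left overnight, treated 24 h, then medium replaced and cells grown ten days. Stained 30 min with crystal violet, washed, imaged; normalized well intensity from three independent experiments.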

D54 cell line = experiment: Inhibition of colony formation in 1 to 6 Gy-irradiated human D54 cells at 1 uM measured after 10 to 12 days by crystal violet staining based assay; format: functional, cell-based
Outline: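 D54 cells irradiated at 0, 1, 2, 4 or 6 Gy and plated immediately at 200–1000 cells/well according to dose. Treated with DMSO, 0.05 μM PACMA31 or 1 μM compounds, grown 10–12 days, then colonies stained with 0.1% crystal violet.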

U-87 MG [2] = experiment: Down regulation of MMP9 expression in human U87MG cells at 10 uM measured after 24 hrs by Western blot analysis; format: functional, cell-based; details: U-87MG ATCC
U-87 MG [3] = experiment: Cytotoxicity against human U87MG cells assessed as inhibition of cell proliferation at <IC50 measured after 72 hrs by MTT assay relative to control; format: functional, U-87MG ATCC
HFF-1 = experiment: Cytotoxicity against HFF1 cells assessed as inhibition of cell growth measured after 72 hrs by MTT assay; format: cell-based; details: Homo sapiens, HFF-1, 72 h
Outline: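 Cells grown as monolayers at 37 °C, 5% CO2, seeded and left overnight, then exposed to drug or vehicle for 72 h. MTT (20 μL of 3 mg/mL) added for 4 h, supernatant removed, formazan dissolved in DMSO, absorbance read at 570 nm. IC50 from nonlinear regression of log concentration–response curves; at least three independent experiments.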

[4] = molecular target: T1, Protein disulfide-isomerase (Homo sapiens, UniProt P07237); experiment: Binding affinity to recombinant human N-terminal His-tagged PDI expressed in Escherichia coli BL21 (DE3) pLysS assessed as change in melting temperature at 100 uM by ROX dye based thermal shift assay
Outline: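 Purified wild-type, C53S/C397S or H256A PDI at 0.5 mg/mL in 50 mM Tris, pH 7.0, with or without 100 μM compound, was mixed with ROX dye in a 20 µL well. DMSO (5% in buffer) was the control. Samples were heated 25–99 °C at 1 °C/min, and the Boltzmann melting temperature shift versus DMSO was reported. Mean ± SD of three experiments.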
Target sequence in this assay (P07237 18-508 limits assumed): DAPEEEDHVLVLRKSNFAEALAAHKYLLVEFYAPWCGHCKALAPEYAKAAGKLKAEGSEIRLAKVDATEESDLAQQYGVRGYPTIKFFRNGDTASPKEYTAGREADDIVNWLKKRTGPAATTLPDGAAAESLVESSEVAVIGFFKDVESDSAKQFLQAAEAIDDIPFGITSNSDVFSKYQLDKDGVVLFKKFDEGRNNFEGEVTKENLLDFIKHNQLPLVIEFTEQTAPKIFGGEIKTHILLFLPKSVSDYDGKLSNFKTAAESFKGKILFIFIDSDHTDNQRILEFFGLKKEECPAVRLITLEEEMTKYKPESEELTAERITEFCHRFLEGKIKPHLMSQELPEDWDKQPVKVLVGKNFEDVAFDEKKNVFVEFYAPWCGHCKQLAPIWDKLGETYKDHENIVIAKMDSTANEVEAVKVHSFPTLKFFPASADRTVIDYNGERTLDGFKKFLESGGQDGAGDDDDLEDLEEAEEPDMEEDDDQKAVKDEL

U-87 MG [5] = experiment: Effect on MMP2 expression in human U87MG cells at 10 uM measured after 24 hrs by Western blot analysis; format: functional, cell-based; details: U-87MG ATCC
U-87 MG [6] = experiment: Down regulation of LIF gene expression in human U87MG cells at 16 uM incubated for 4 hrs followed by bromouridine addition during last 30 mins of incubation by TRIzol-reagent based Bru-Seq analysis relative to control; format: functional, U-87MG ATCC
U-87 MG [7] = experiment: Down regulation of HIST1H4B gene expression in human U87MG cells at 16 uM incubated for 4 hrs followed by bromouridine addition during last 30 mins of incubation by TRIzol-reagent based Bru-Seq analysis relative to control; format: functional, U-87MG ATCC
[8] = molecular target: T1, Protein disulfide-isomerase; experiment: Inhibition of recombinant human N-terminal His-tagged PDI expressed in Escherichia coli BL21 (DE3) pLysS assessed as reduction in enzyme-mediated bovine insulin aggregation at 40 uM measured after 1 hr in presence of 1 to 2 mM NAC
Outline: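 Compounds pretreated with NAC for 30 min at 37 °C, then added to the insulin reductase assay at final 40 μM compound with 0, 1, 2 or 5 mM NAC. The assay uses 0.4 μM PDI preincubated 1 h at 37 °C, then DTT and bovine insulin, read at 620 nm, with % activity at 80 min.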
Target sequence in this assay (P07237 18-508 limits assumed): as above

U-87 MG [9] = experiment: Up regulation of PIR gene expression in human U87MG cells at 16 uM incubated for 4 hrs followed by bromouridine addition during last 30 mins of incubation by TRIzol-reagent based Bru-Seq analysis relative to control; format: functional, U-87MG ATCC
Outline: (§1)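 U87MG cells exposed to compound or DMSO vehicle for 4 h, with 2 mM bromouridine added for the final 30 min. Total RNA isolated with TRIzol; Bru-labelled nascent RNA captured on anti-BrdU antibody-conjugated magnetic beads and sequenced. Transcript abundance expressed as RPKM relative to DMSO. Experiment performed once.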

U-87 MG [10] = experiment: Down regulation of CD83 gene expression in human U87MG cells at 16 uM incubated for 4 hrs followed by bromouridine addition during last 30 mins of incubation by TRIzol-reagent based Bru-Seq analysis relative to control; format: functional, U-87MG ATCC
U-87 MG [11] = experiment: Down regulation of CSF3 gene expression in human U87MG cells at 16 uM incubated for 4 hrs followed by bromouridine addition during last 30 mins of incubation by TRIzol-reagent based Bru-Seq analysis relative to control; format: functional, U-87MG ATCC; outline: as §1
[12] = molecular target: T1, Protein disulfide-isomerase; experiment: Binding affinity to recombinant human N-terminal His-tagged PDI expressed in Escherichia coli BL21 (DE3) pLysS by isothermal titration calorimetry
Target sequence in this assay (P07237 whole entry): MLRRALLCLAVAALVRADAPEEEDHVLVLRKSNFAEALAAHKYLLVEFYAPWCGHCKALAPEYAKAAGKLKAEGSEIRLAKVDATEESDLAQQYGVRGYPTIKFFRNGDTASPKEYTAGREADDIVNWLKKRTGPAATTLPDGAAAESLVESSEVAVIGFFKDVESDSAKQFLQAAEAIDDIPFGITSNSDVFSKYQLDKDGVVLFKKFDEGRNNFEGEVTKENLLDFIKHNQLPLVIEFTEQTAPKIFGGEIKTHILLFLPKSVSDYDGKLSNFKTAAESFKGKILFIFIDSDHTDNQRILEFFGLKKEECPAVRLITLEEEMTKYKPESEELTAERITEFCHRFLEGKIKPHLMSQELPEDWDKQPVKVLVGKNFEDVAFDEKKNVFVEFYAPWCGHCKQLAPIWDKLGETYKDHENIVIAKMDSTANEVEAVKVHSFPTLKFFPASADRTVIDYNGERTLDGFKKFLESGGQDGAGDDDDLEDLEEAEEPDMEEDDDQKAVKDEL

U-87 MG [13] = experiment: Down regulation of H1F0 gene expression in human U87MG cells at 16 uM incubated for 4 hrs followed by bromouridine addition during last 30 mins of incubation by TRIzol-reagent based Bru-Seq analysis relative to control; format: functional, U-87MG ATCC
U-87 MG [14] = experiment: Up regulation of DNAJB1 gene expression in human U87MG cells at 10 uM incubated for 4 hrs followed by bromouridine addition during last 30 mins of incubation by TRIzol-reagent based Bru-Seq analysis relative to control; format: functional, U-87MG ATCC; outline: as §1
U-87 MG [15] = experiment: Up regulation of CHAC1 gene expression in human U87MG cells at 10 uM incubated for 4 hrs followed by bromouridine addition during last 30 mins of incubation by TRIzol-reagent based Bru-Seq analysis relative to control; format: functional, U-87MG ATCC; outline: as §1
U-87 MG [16] = experiment: Down regulation of E2F8 gene expression in human U87MG cells at 10 uM incubated for 4 hrs followed by bromouridine addition during last 30 mins of incubation by TRIzol-reagent based Bru-Seq analysis relative to control; format: functional, U-87MG ATCC
U-87 MG [17] = experiment: Up regulation of SESN2 gene expression in human U87MG cells at 10 uM incubated for 4 hrs followed by bromouridine addition during last 30 mins of incubation by TRIzol-reagent based Bru-Seq analysis relative to control; format: functional, U-87MG ATCC; outline: as §1
U-87 MG [18] = experiment: Down regulation of CHSY3 gene expression in human U87MG cells at 10 uM incubated for 4 hrs followed by bromouridine addition during last 30 mins of incubation by TRIzol-reagent based Bru-Seq analysis relative to control; format: functional, U-87MG ATCC
U-87 MG [19] = experiment: Down regulation of ANKRD36 gene expression in human U87MG cells at 10 uM incubated for 4 hrs followed by bromouridine addition during last 30 mins of incubation by TRIzol-reagent based Bru-Seq analysis relative to control; format: functional, U-87MG ATCC
U-87 MG [20] = experiment: Down regulation of LYPD6 gene expression in human U87MG cells at 10 uM incubated for 4 hrs followed by bromouridine addition during last 30 mins of incubation by TRIzol-reagent based Bru-Seq analysis relative to control; format: functional, U-87MG ATCC

Row | ΔTm [4] [°C] | inhibition [8] | Kd [12] | Compound | Activity (A 172) | inhibition (U-87 MG [1]) | inhibition (D54 cell line) | Activity (U-87 MG [2]) | inhibition (INH) (U-87 MG [3]) [%] | IC50 (HFF-1) [µM] | Activity (U-87 MG [5]) | further results
1 | 0.52 | – | – | CCCCCN(CCCCC)S(=O)(=O)c1ccc(C(=O)/C=C/c2cccc(C#N)c2)cc1 | Active | Dose-dependent effect | – | Active | – | 3.4 | inactive | fold change (FC) (U-87 MG [14]): 16.9; fold change (FC) (U-87 MG [15]): 40.9; fold change (FC) (U-87 MG [16]): 2.4; fold change (FC) (U-87 MG [17]): 26.9; fold change (FC) (U-87 MG [18]): 2.6; fold change (FC) (U-87 MG [19]): 2.4; fold change (FC) (U-87 MG [20]): 3.1
2 | 3.58 | Active | Nd(Insoluble) | CCCCCN(CCCCC)S(=O)(=O)c1ccc(C(=O)/C=C/c2cccc(O)c2)cc1 | Active | Dose-dependent effect | – | Active | – | 29.2 | inactive | –

The remaining lines, values behind:

Row | Compound | ΔTm [4] [°C] | inhibition [8] | Kd [12] | Activity (A 172) | inhibition (U-87 MG [1]) | inhibition (D54 cell line) | Activity (U-87 MG [2]) | inhibition (INH) (U-87 MG [3]) [%] | IC50 (HFF-1) [µM] | Activity (U-87 MG [5]) | further results
3 | O=C(/C=C/c1ccc(-c2cccnc2)cc1)c1cccc(O)c1 | 2.83 | – | – | Active | Dose-dependent effect | Active | Active | >50 | 22.5 | inactive | –
4 | COC(=O)c1cccc(/C=C/C(=O)c2cccc(O)c2)c1 | 1.86 | Active | Nd(Insoluble) | Active | Dose-dependent effect | – | – | >50 | 17.4 | inactive | fold change (FC) (U-87 MG [6]): 2.7; fold change (FC) (U-87 MG [7]): 2.7; fold change (FC) (U-87 MG [9]): 4.3; fold change (FC) (U-87 MG [10]): 2.7; fold change (FC) (U-87 MG [11]): 8.3; fold change (FC) (U-87 MG [13]): 2.7
5 | N#Cc1cccc(/C=C/C(=O)c2ccc(O)cc2)c1 | 2.85 | – | – | Active | Dose-dependent effect | Active | – | – | 91.2 | inactive | Kd ([12]; read-out: Kd): 9.1 µM

Source: ChEMBL document CHEMBL4390639, “Design, Synthesis, and Biological Evaluation of Novel Allosteric Protein Disulfide Isomerase Inhibitors” (J Med Chem, 2019)
